The text below walks through data of ChEMBL document CHEMBL4513216, “Probing the Open Global Health Chemical Diversity Library for Multistage-Active Starting Points for Next-Generation Antimalarials” (ACS Infect Dis, 2020).

This series is described as follows: Toxicity liver stage against HepG2, at 10uM. Format: cell-based. The arrangement: test concentration 10 uM, cell line HepG2-A16-CD81EGFP. As to conditions: human, HepG2-A16-CD81EGFP cells; read-out: INHIBITION
The gist of the method: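 Uninfected HepG2-A16-CD81EGFP cells, 3 × 10^3 per well, 1536-well, plated on prespotted compound at 10 μM final, parasite-free screening media added to match infected plates; puromycin 10 μM positive, DMSO 0.5% negative; run in parallel with 48 h PbLuc assay at 37 °C, 5% CO2; viability by CellTiter-Glo luminescence, normalized to controls.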
Consider `CN(C)Cc1cc(CC2(NCc3ccc(C#N)cc3)COC2)no1`, for which the cytotoxicity at 10 µM was -5.96%.

Regarding `CN(Cc1cccnc1)[C@@H]1CN(Cc2ccccn2)[C@@H]2CCCO[C@H]12`, the cytotoxicity at 10 µM is -0.0545%.

With `CC(C)(C)Nc1c(C2CCN(C(=O)C(C)(C)C)CC2)nc2ccccn12`, the cytotoxicity at 10 µM was 6.53%.

Take `COCCC(=O)N1CCCC(c2noc3nc(C)cc(C(F)(F)F)c23)C1` (stereo not drawn): the cytotoxicity at 10 µM was -19.9%.

Consider `CCc1c(C)nc(C2CCCN2C(=O)c2cc(C)no2)nc1O` (stereo not drawn), for which the cytotoxicity at 10 µM is -5.75%.

Take `Cc1noc(CN(Cc2ccco2)Cc2cccc3c2OCO3)n1`: the cytotoxicity at 10 µM is -2.51%.

In the case of `CS(=O)(=O)NC1CCN(Cc2coc(-c3ccccc3)n2)CC1`, the cytotoxicity at 10 µM was -43.3%.

Turning to `CC(NCc1nnc2n1CCCC2)c1nc(C(C)(C)C)no1` (stereo not drawn), the cytotoxicity at 10 µM is -39.2%.

Turning to `CSC1(CNC(=O)NCc2sccc2C)CCOCC1`, the cytotoxicity at 10 µM is -49.6%.

With `COC(=O)c1ccc(N2CCN(C(=O)C3CCC3)C(C)C2)cc1` (stereo not drawn), the cytotoxicity at 10 µM was -4.18%.

In the case of `COc1cc(C(=O)O)ccc1OCC(=O)NC(C)c1ccc(F)cc1` (stereo not drawn), the cytotoxicity at 10 µM is -1.4%.

For `Cc1cc(CN(Cc2ccccc2)CC(O)c2cccs2)on1` (stereo not drawn), the cytotoxicity at 10 µM turned out to be 5.29%.

In the case of `CC(Oc1ccccc1C(F)(F)F)C(=O)NCCCC(N)=O` (stereo not drawn), the cytotoxicity at 10 µM is -1.73%.

In the case of `COc1cc(F)c(S(=O)(=O)NCc2ccnc(N(C)C)n2)cc1OC`, the cytotoxicity at 10 µM is -147%.

Take `CC(NC(=O)Nc1nncs1)C(=O)NC1CCCC1` (stereo not drawn): the cytotoxicity at 10 µM was -5.36%.

As for `Cc1nc(CNC(=O)NC2CCN(c3ncccc3Cl)C2)oc1C` (stereo not drawn), the cytotoxicity at 10 µM is 2.93%.

With `O=C(c1ccnn1-c1ccc2ccccn12)N1CCCC1`, the cytotoxicity at 10 µM is -102%.

On to `Cn1nc(C#N)c2c1CN(C(=O)c1nc[nH]n1)CCC2`, for which the cytotoxicity at 10 µM was -100%.

`COc1cc(N2CCC3(C2)CN(c2cccnc2)C(=O)CN3C)ncn1` (stereo not drawn): the cytotoxicity at 10 µM was -107%.

In the case of `CC(C)n1cnc(-c2nc(C(=O)NC3CC3)c3ccccn23)c1`, the cytotoxicity at 10 µM was -102%.

Consider `CS(=O)(=O)NCc1noc2c1CN(C(=O)C1CC1)CC2`, for which the cytotoxicity at 10 µM was -107%.

On to `CC[S+]([O-])CCc1nc(CC(C)C)nn1-c1ccc2c(c1)OCCO2` (stereo not drawn), for which the cytotoxicity at 10 µM worked out at 4.24%.

`COCCc1ncc(CN2C[C@H](C3CC3)[C@@H](N)C2)cn1`: the cytotoxicity at 10 µM is -42%.

Take `C=C(C)COc1cccc(CNC(CC(C)C)c2ncnn2C)c1` (stereo not drawn): the cytotoxicity at 10 µM turned out to be 1.16%.

As for `CCC(C)N(Cc1cnc(NC(C)C)nc1)Cc1ccsc1` (stereo not drawn), the cytotoxicity at 10 µM is 3.84%.

On to `CCC[C@H]1CN(S(C)(=O)=O)C[C@@H]1NC(=O)Cc1ccc(F)cc1C`, for which the cytotoxicity at 10 µM is -7.13%.

Take `CC(=O)NCCC(=O)N(C/C=C/c1ccccc1)CCO`: the cytotoxicity at 10 µM was 4.1%.

Regarding `O=C(CCNCc1cc(O)c2cc(F)ccc2n1)N1CCCC1`, the cytotoxicity at 10 µM was -49.3%.

In the case of `CCc1ncc2c(n1)CN(C(=O)CNC(=O)c1ccccc1)C2`, the cytotoxicity at 10 µM amounted to 2.41%.

For `CC(O)c1cn(CC2CCN(C(=O)c3cscn3)CC2)nn1` (stereo not drawn), the cytotoxicity at 10 µM is 1.83%.

For the compound `O=C(C1CCOCC1)N1CCO[C@H]2[C@H](Oc3ccccn3)CC[C@@H]21`, the cytotoxicity at 10 µM is -99.6%.

For the compound `CN(C)CCN1CCOCC2(CCCN(C(=O)c3ccoc3)C2)C1` (stereo not drawn), the cytotoxicity at 10 µM stood at 4.87%.

With `CCC1=N[C@@]2(CC[C@@H]3CN(CC4CC4)C[C@@H]32)C(=O)N1CC1CC1`, the cytotoxicity at 10 µM was 5.39%.

Consider `Cc1cccc(CN2CC3(CCN(C(=O)N(C)C)CC3)OCC2=O)n1`, for which the cytotoxicity at 10 µM was -3.88%.

Turning to `CCc1ncnc2c1CCN(CC(=O)N(C)C)CC2`, the cytotoxicity at 10 µM was -106%.

In the case of `Cc1cccc(CN2CCC3(CC2)CN(c2cccnc2)C(=O)CO3)n1`, the cytotoxicity at 10 µM was -96.1%.

In the case of `O=C(NCc1cccs1)[C@@H]1CC[C@@H]2[C@@H](CCN2CC2CCC2)O1`, the cytotoxicity at 10 µM is -10.2%.

For the compound `O=C(Nc1ccccc1)[C@H]1C[C@H]2CN(S(=O)(=O)C3CC3)C[C@@H]1O2`, the cytotoxicity at 10 µM turned out to be 4.44%.
